Experimental findings from PubChem BioAssay AID588842 (Broad Institute, 2011) are described below.

SMILES strings stand for the structures. Results filed as inconclusive are left out. Active and inactive are the calls of the source.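 How the source made its calls: active means cytotoxic compounds whose fitted half-effect concentration is at most twice the top tested dose in every test run; inconclusive means test runs disagree, or a flat moderate drop, or a poor fit; inactive means inactive in every run, including wrong-direction effects.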

For assay [1], the system named is ldlA[mSR-BI] CHO cells viability, CellTiter-Glo ATP, 24 h. The experiment in a line: ldlA[mSR-BI] cell viability loss – CellTiter-Glo ATP, 24 h, dry powder, set 4, cytotoxicity control for HDL uptake inhibitor project, dose response (AID 588842). The essentials: (§1)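 Test system – ldlA[mSR-BI] cells · Amount – 4,000 cells/well · Medium – 10% FCS plus PSG in Ham's F12 · Times – 24 h compound treatment, 37 °C · Technique – luciferase luminescence reporting cellular ATP, CellTiter-Glo reagent · Read-out basis – IC50 from compound dose-response curves of cell viability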

Assay in assay [2]: as above
The settings on record: ldlA[mSR-BI] CHO cells viability, CellTiter-Glo ATP, 24 h. The essentials: as §1

For the compound `CCC(=O)N1CCc2cc(-c3csc(NC(=O)c4ccccc4)n3)ccc21`, the half-maximal activity concentration (AC50) in assay [1] was 67.8 µM.

Take `C[C@H]1CN([C@@H](C)CO)C(=O)c2cccc(NC(=O)Nc3ccccc3)c2O[C@@H]1CN(C)Cc1ccc(Cl)c(Cl)c1`: the AC50 in assay [1] is 29.8 µM.

With `CCC(=O)N1CCc2cc(-c3csc(N)n3)ccc21`, in assay [2] (at 35 µM (top of the series)), the activity change, negative = cytotoxicity is -18.4% (inactive).

As to `CC(C(=O)NC1CCCC1)N(C(=O)Cn1nnc(-c2ccc3c(c2)OCO3)n1)C1CCCCC1` (configuration not stated), the activity change, negative = cytotoxicity in assay [2] (at 35 µM (top of the series)) was -16.1% (inactive).

`CCC(=O)N1CCc2cc(-c3csc(NC(=O)c4cccnc4)n3)ccc21`: the activity change, negative = cytotoxicity in assay [2] (at 35 µM (top of the series)) is -3.5% (inactive).

Regarding `CCC(=O)N1CCc2cc(-c3csc(NC(=O)c4ccncc4)n3)ccc21`, the activity change, negative = cytotoxicity in assay [2] (at 35 µM (top of the series)) was -2.04% (inactive).

As to `CCC(=O)N1CCc2cc(-c3csc(NC(=O)c4cnco4)n3)ccc21`, the activity change, negative = cytotoxicity in assay [2] (at 35 µM (top of the series)) was -1.99% (inactive).

Take `CCC(=O)N1CCc2cc(-c3csc(NC(=O)c4ccoc4)n3)ccc21`: in assay [2] (at 35 µM (top of the series)), the activity change, negative = cytotoxicity is -8.58% (inactive).

In the case of `O=C(Nc1nc(-c2ccc3c(c2)CCN3S(=O)(=O)c2ccccc2)cs1)c1ccco1`, the activity change, negative = cytotoxicity in assay [2] (at 35 µM (top of the series)) was -30.8% (inactive).

Take `CCOc1ccccc1/C=C/c1onc(C)c1S(=O)(=O)N1CCC(C(=O)NC(C)(C)C)CC1`: in assay [1], the concentration at half-maximal activity (AC50) is 30.1 µM.

Take `CCC(=O)N1CCc2cc(-c3csc(NC(=O)c4ccc(Cl)cc4)n3)ccc21`: the activity change, negative = cytotoxicity in assay [2] (at 35 µM (top of the series)) was -5.95% (inactive).

Regarding `CCC(=O)N1CCc2cc(-c3csc(NC(=O)c4ccco4)n3)ccc21`, the activity change, negative = cytotoxicity in assay [2] (at 35 µM (top of the series)) is -17.6% (inactive).

On to `CCOc1ccc(NC(=O)CN2CCN(CC(=O)Nc3cc(OC)cc(OC)c3)CC2)cc1`, for which the activity change, negative = cytotoxicity in assay [2] (at 68 µM (top of the series)) was -20% (inactive).

Take `CCC(=O)N1CCc2cc(-c3csc(NC(=O)c4ccc(F)cc4)n3)ccc21`: in assay [1], the concentration at half-maximal activity (AC50) was 48.2 µM.

Regarding `CCC(=O)N1CCc2cc(-c3csc(NC(=O)c4ccc(OC)cc4)n3)ccc21`, the activity change, negative = cytotoxicity in assay [2] (at 35 µM (top of the series)) is -11.6% (inactive).

Consider `CCCCCCC1CCC/C1=N\NC(N)=S` (configuration not stated), for which the half-maximal activity concentration (AC50) in assay [1] was 3.86 µM.

`CC(C)NC(=O)Nc1cccc2c1O[C@H](CN(C)Cc1ccc(Cl)c(Cl)c1)[C@@H](C)CN([C@@H](C)CO)C2=O`: in assay [1], the AC50 was 58 µM.

On to `C[C@@H]1CN([C@H](C)CO)C(=O)c2cc(NC(=O)Cc3cn(C)c4ccccc34)ccc2O[C@H]1CN(C)S(=O)(=O)c1ccc(F)cc1`, for which the AC50 in assay [1] was 47.7 µM.

Regarding `CC(C(=O)NC1CCCC1)N(C(=O)Cc1ccccc1)C1CCCCC1` (configuration not stated), the activity change, negative = cytotoxicity in assay [2] (at 35 µM (top of the series)) was -1.74% (inactive).

Regarding `COc1c(NC(=O)C(=O)c2ccc(OCCN3CCOCC3)c3ccccc23)cc(C(C)(C)C)cc1NS(C)(=O)=O`, the AC50 in assay [1] is 15.5 µM.

On to `C[C@@H]1CN([C@H](C)CO)C(=O)c2cc(NC(=O)Cc3cn(C)c4ccccc34)ccc2O[C@H]1CN(C)S(=O)(=O)c1ccc(Cl)cc1`, for which the activity change, negative = cytotoxicity in assay [2] (at 35 µM (top of the series)) is -19% (inactive).

On to `COc1ccc(-c2nnn(CC(=O)N(C3CCCCC3)C(C)C(=O)NC3CCCC3)n2)cc1OC` (configuration not stated), for which the activity change, negative = cytotoxicity in assay [2] (at 35 µM (top of the series)) is -11.1% (inactive).

Usually AC50 stands for the concentration giving half of the maximal activity seen.
